Seven molecules from ChEMBL document CHEMBL1122693, “Biological activity and a modified synthesis of 8-amino-3-beta-D-ribofuranosyl-1,2,4-triazolo[4,3-a]pyrazine, an isomer of formycin” (1984) can be followed below.

Experiment [1] relates to Coxsackievirus B4. The experiment is described as follows: Compound was tested for antiviral activity (minimum inhibition concentration) in HeLa cells coxsackie virus type 4. It counts as functional. The conditions noted are these: Enterovirus B. In short, it runs like this: (§1)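 Inhibition of virus-induced cytopathogenicity, scored as minimum inhibitory concentration (µg/mL) in the host cell monolayers listed: HSV-1 (KOS) and HSV-2 (G) in primary rabbit kidney cells; measles, reovirus type 1, parainfluenza type 3, Coxsackie B4 and Sindbis in Vero cells; Coxsackie and polio in HeLa cells. Minimum cytotoxic concentration taken as microscopically detectable alteration of normal cell morphology; highest concentration tested 400 µg/mL.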

For experiment [2], the system named is Coxsackievirus B4. The experiment is described as follows: Compound was tested for antiviral activity (minimum inhibition concentration) in Vero cells coxsackie virus type B4. The conditions noted are these: Enterovirus B. It counts as functional. Put shortly: as §1
The subject of experiment [3] is Human alphaherpesvirus 1. The experiment is described as follows: Compound was tested for antiviral activity against herpes simplex virus-1(KOS) in primary rabbit kidney cells. The experiment is classed as functional. In short, it runs like this: as §1
Experiment [4] deals with Human alphaherpesvirus 2. The experiment is described as follows: Compound was tested for antiviral activity against herpes simplex virus-2(G) in primary rabbit kidney cells. The experiment is classed as functional. Put shortly: as §1
Experiment [5] deals with Measles morbillivirus. The experiment is described as follows: Compound was tested for antiviral activity against measles virus in vero cells. It counts as functional. In short, it runs like this: as §1
For experiment [6], the system named is Human respirovirus 3. The experiment is described as follows: Compound was tested for antiviral activity (minimum inhibition concentration) in Vero cells parainfluenza virus type 3. The experiment is classed as functional. In short, it runs like this: as §1
The test system of experiment [7] is Poliovirus 1. The experiment is described as follows: Compound was tested for antiviral activity (minimum inhibition concentration) in HeLa cells polio virus type 1. The following applies: Enterovirus C. It counts as functional.
For experiment [8], the system named is Mammalian orthoreovirus 1. The experiment is described as follows: Compound was tested for antiviral activity (minimum inhibition concentration) in Vero cells reovirus type 1. It counts as functional. Put shortly:
as §1

The subject of experiment [9] is Sindbis virus. The experiment is described as follows: Compound was tested for antiviral activity (minimum inhibition concentration) in Vero cells sindbis virus. It counts as functional. In short, it runs like this:
as §1

In experiment [10] the test system is Vesicular stomatitis virus. The experiment is described as follows: Compound was tested for antiviral activity (minimum inhibition concentration) in HeLa cells vesicular stomatitis virus (VSV). It counts as functional.
Experiment [11] relates to Vesicular stomatitis virus. The experiment is described as follows: Compound was tested for antiviral activity against vesicular stomatitis virus in primary rabbit kidney cells. The experiment is classed as functional.
The subject of experiment [12] is Vaccinia virus. The experiment is described as follows: Compound was tested for antiviral activity against vaccinia virus in primary rabbit kidney cells. The experiment is classed as functional. The following applies: Orthopoxvirus vaccinia.
Experiment [13] is described as follows: Coronary vasoactivity as molar potency ratio (MPR), the quotient of ED50 of adenosine by that of the test nucleoside. It counts as functional. In short, it runs like this:
(§2)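 Dogs anesthetized with morphine-thiamylal-fluothane. MPR is ED50 of adenosine divided by ED50 of test nucleoside. Dog-to-dog variation in MPR about ±10%.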

The test system of experiment [14] is L1210. The experiment is described as follows: Effect of compound on the incorporation of nucleic acid precursor into L1210 cells (cpm x 10e-3),precursors used along with compound were [14C]uridine. It counts as functional, Mus musculus. Put shortly:
(§3)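 L1210 suspension cultures in RPMI 1640 with 10% horse serum, at 37 °C, preincubated 90 min with or without test compound at 1 mM. 14C-precursor (cytidine, uridine, adenosine or thymidine) then added to 0.04 µCi/mL final and incubated a further 30 min. Cells pelleted and Schmidt-Thannhauser fractionation gave acid-soluble, RNA and DNA fractions, counted by scintillation. Duplicate flasks; results as cpm ×10^-3 and % of control.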

Experiment [15] deals with L1210. The experiment is described as follows: Effect of compound on the incorporation of nucleic acid precursor into L1210 cells (cpm x 10e-3), precursors used along with compound were [14C]-Adenosine. The experiment is classed as functional, Mus musculus. Put shortly: as §3
For experiment [16], the system named is L1210. The experiment is described as follows: Effect of compound on the incorporation of nucleic acid precursor into L1210 cells (cpm x 10e-3), precursors used along with compound were [14C]cytidine. The experiment is classed as functional, Mus musculus. Put shortly:
as §3

Experiment [17] concerns L1210. The experiment is described as follows: Effect of compound on the incorporation of nucleic acid precursor into L1210 cells (cpm x 10e-3),precursors used along with compound were [14C]cytidine. The experiment is classed as functional, Mus musculus. Put shortly:
as §3

Experiment [18] can be described thus: Coronary vasoactivity (molar potency ratio (MPR), the quotient of ED50 of adenosine by that of the test nucleoside)Dog to dog variations in MPR are about +/-10%. The experiment is classed as functional. In short, it runs like this:
as §2

In brackets after ≈: the same amount, converted by molar mass. Several values for one entry are separate records, joined by “and”; a condition that tells them apart may be missing. Equal entries are not always repeated.

For the molecule `Nc1ncnc2c([C@@H]3O[C@H](CO)[C@@H](O)[C@H]3O)[nH]nc12` [FORMYCIN], the MIC in [1] is no less than 200 µg/mL; in experiment [2], no less than 40 µg/mL; in experiment [3], 4 µg/mL (≈ 15 µM); in [4] it was 4 µg/mL (≈ 15 µM); in experiment [5] it was no less than 40 µg/mL; in experiment [6] it was no less than 40 µg/mL. Further, the MIC in experiment [7] is 10 µg/mL (≈ 37.4 µM); in experiment [8] it was no less than 40 µg/mL; in experiment [9], no less than 40 µg/mL; in experiment [10] it was 10 µg/mL (≈ 37.4 µM); in experiment [11], 2 µg/mL (≈ 7.48 µM); in experiment [12] it was 4 µg/mL (≈ 15 µM). Further, the MPR in experiment [13] was found to be 0.043.

With `Nc1ncnc2c1ccn2[C@@H]1O[C@H](CO)[C@@H](O)[C@H]1O`, the MPR in experiment [13] was 0.071.

For `Nc1nccc2c1ncn2[C@@H]1O[C@H](CO)[C@@H](O)[C@H]1O`, the MIC in experiment [1] amounted to 40 µg/mL (≈ 150 µM); in experiment [2], 4 µg/mL (≈ 15 µM); in experiment [3] it was 40 µg/mL (≈ 150 µM); in experiment [4] it was 10 µg/mL (≈ 37.6 µM); in experiment [5], 40 µg/mL (≈ 150 µM); in [6], 2 µg/mL (≈ 7.51 µM). Also, the MIC in [7] was 40 µg/mL (≈ 150 µM); in experiment [8] it was 4 µg/mL (≈ 15 µM); in [9], 40 µg/mL (≈ 150 µM); in experiment [10], 10 µg/mL (≈ 37.6 µM); in experiment [11], 7 µg/mL (≈ 26.3 µM); in [12], 7 µg/mL (≈ 26.3 µM).

With `NC(=O)c1ncn([C@@H]2O[C@H](CO)[C@@H](O)[C@H]2O)n1` [RIBAVIRIN], the MIC was 20 µg/mL (≈ 81.9 µM) in experiment [1]; 200 µg/mL (≈ 819 µM) in [2]; greater than 400 µg/mL in experiment [3]; greater than 400 µg/mL in experiment [4]; 20 µg/mL (≈ 81.9 µM) in experiment [5]; 10 µg/mL (≈ 40.9 µM) in experiment [6]. Besides, the MIC turned out to be 10 µg/mL (≈ 40.9 µM) in experiment [7]; 100 µg/mL (≈ 409 µM) in [8]; 40 µg/mL (≈ 164 µM) in [9]; 20 µg/mL (≈ 81.9 µM) in experiment [10]; 20 µg/mL (≈ 81.9 µM) in experiment [11]; 20 µg/mL (≈ 81.9 µM) in experiment [12].

Consider `Nc1ncnc2c1nnn2[C@@H]1O[C@H](CO)[C@@H](O)[C@H]1O`, for which the MPR in experiment [13] was 0.042.

Turning to `Nc1nccn2c([C@@H]3O[C@H](CO)[C@@H](O)[C@H]3O)nnc12`, the MIC in [1] was greater than 400 µg/mL; in [2], 200 µg/mL (≈ 748 µM); in experiment [3], greater than 400 µg/mL; in experiment [4] it was 200 µg/mL (≈ 748 µM); in experiment [5], 200 µg/mL (≈ 748 µM); in experiment [6] it was 100 µg/mL (≈ 374 µM). The MIC was greater than 400 µg/mL in [7]; 200 µg/mL (≈ 748 µM) in [8]; 300 µg/mL (≈ 1120 µM) in [9]; 150 µg/mL (≈ 561 µM) in [10]; 100 µg/mL (≈ 374 µM) in experiment [11]; 100 µg/mL (≈ 374 µM) in experiment [12]. For the same molecule, the Fraction in [14] is on record as 24. Also, the RNA fraction in experiment [15] is 24 and 19.8. Also, the Total uptake is 128.8 and 161.7 in [16]; 50.4 in experiment [17]. Also, the MPR in [18] was determined as 0.0015.

As to `Nc1nnnc2c1ncn2[C@@H]1O[C@H](CO)[C@@H](O)[C@H]1O`, the MPR in experiment [13] was determined as 0.15.
